Assays:
MDA-MB-231 = assay: Antiproliferative activity against human MDA-MB-231 cells after 72 hrs by MTT assay; format: functional, cell-based
MDA-MB-435 [1] = assay: Antiproliferative activity against human MDA-MB-435 cells after 72 hrs by MTT assay; format: functional, cell-based; conditions: MDA-MB-435, 72 h
[2] = Antiproliferative activity against mouse B16F10 cells after 72 hrs by MTT assay; format: functional, cell-based; conditions: B16-F10, 72 h
Caco-2 = assay: Antiproliferative activity against human Caco2 cells after 72 hrs by MTT assay; format: functional, cell-based
[3] = Antiproliferative activity against human HuH7 cells after 72 hrs by MTT assay; format: functional, cell-based; conditions: Huh-7, 72 h
DU-145 = assay: Antiproliferative activity against human DU145 cells after 72 hrs by MTT assay; format: functional, cell-based
[4] = Antimigratory activity in mouse B16F10 cells after 24 hrs by fibronectin-coated boyden chamber assay; format: functional, cell-based; conditions: b16-f10
Method in brief: (§1)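 Boyden chamber inserts were coated overnight with laminin, fibronectin or vitronectin (human plasma), PBS-washed and blocked 1 h with 0.5% BSA. Cells in DMEM/0.1% BSA were placed in the upper compartment for 24 h with or without compound. Non-migrating cells were wiped off; lower-side cells were methanol-fixed, crystal violet-stained and counted. Run in triplicate. Ki came from Hill fit of dose-log response curves.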

[5] = Antimigratory activity in mouse B16F10 cells after 24 hrs by laminin-coated boyden chamber assay; format: functional, cell-based; conditions: b16-f10; method in brief: as §1
[6] = Antimigratory activity in mouse B16F10 cells after 24 hrs by vitronectin-coated boyden chamber assay; format: functional, cell-based; conditions: b16-f10; method in brief: as §1
[7] = Antiinvasive activity in mouse B16F10 cells after 24 hrs by matrigel assay in presence of HGF; format: functional, cell-based; conditions: b16-f10
Method in brief: (§2)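 Boyden chamber inserts loaded with Matrigel diluted 33-fold in PBS, with HGF in the lower chamber. Cells resuspended in DMEM with 0.1% BSA were plated in the upper compartment and incubated 24 h with or without compound. Cells on the lower membrane surface were methanol-fixed, crystal violet-stained and counted. % Inh was computed against untreated migration. Run in triplicate. EC50/Ki were obtained by Hill fit of dose-log response curves.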

MDA-MB-435 [8] = assay: Antimigratory activity in human MDA-MB-435 cells after 24 hrs by fibronectin-coated boyden chamber assay; format: functional, cell-based; method in brief: as §1
MDA-MB-435 [9] = assay: Antimigratory activity in human MDA-MB-435 cells after 24 hrs by laminin-coated boyden chamber assay; format: functional, cell-based; method in brief: as §1
MDA-MB-435 [10] = assay: Antimigratory activity in human MDA-MB-435 cells after 24 hrs by vitronectin-coated boyden chamber assay; format: functional, cell-based; method in brief: as §1
MDA-MB-435 [11] = assay: Antiinvasive activity in human MDA-MB-435 cells after 24 hrs by matrigel assay in presence of HGF; format: functional, cell-based; conditions: read-out: Ki; method in brief: as §2
[12] = Cytotoxicity against mouse B16F10 cells; format: cell-based; conditions: b16-f10
MDA-MB-435 [13] = assay: Cytotoxicity against human MDA-MB-435 cells; format: cell-based
[14] = Homo sapiens, MDA-MB-231, 72 h, read-out: IC50
[15] = Homo sapiens, Caco-2, 72 h, read-out: IC50
[16] = Homo sapiens, DU-145, 72 h, read-out: IC50

Row | IC50 (MDA-MB-231; [14]) [nM] | IC50 (MDA-MB-435 [1]) [nM] | IC50 (Caco-2; [15]) [nM] | IC50 (DU-145; [16]) [nM] | EC50 (MDA-MB-435 [11]) [nM] | IC50 (MDA-MB-231; mda-mb-231) | IC50 (Caco-2; caco-2) | IC50 (DU-145; du-145) | SMILES | IC50 [2] [nM] | IC50 [3] [nM] | Ki [4] [nM] | Ki [5] [nM] | Ki [6] [nM] | Ki [7] [nM] | Ki (MDA-MB-435 [8]) [nM] | Ki (MDA-MB-435 [9]) [nM] | Ki (MDA-MB-435 [10]) [nM] | Activity [12] | Activity (MDA-MB-435 [13])
1 | 466 | 0.55 | 20500 | 215 | 28 |  |  |  | O=[P@@]1(c2ccccc2)O[C@H](COCc2ccccc2)[C@@H](OCc2ccccc2)[C@H](OCc2ccccc2)[C@@H]1I | 7.7 | 229 | 16 | 17 | 44 | 29 | 29 | 25 | 43 |  | 
2 | 478 | 0.3 | 28600 | 104 | 35 |  |  |  | O=[P@@]1(c2ccccc2)O[C@H](COCc2ccccc2)[C@@H](OCc2ccccc2)[C@H](OCc2ccccc2)[C@H]1I | 4 | 13 | 20 | 16 | 35 | 37 | 28 | 23 | 101 | Toxic | Toxic
3 | 445 | 0.2 | 24700 | 102 | 13 |  |  |  | O=[P@@]1(c2ccccc2)O[C@H](COCc2ccccc2)[C@@H](OCc2ccccc2)[C@H](OCc2ccccc2)[C@@H]1Br | 4.6 | 11.6 | 46 | 10 | 21 | 17 | 39 | 34 | 46 |  | 
4 | 432 | 0.35 | 29500 | 86.5 | 30 |  |  |  | O=[P@@]1(c2ccccc2)O[C@H](COCc2ccccc2)[C@@H](OCc2ccccc2)[C@H](OCc2ccccc2)[C@H]1Br | 3.8 | 15.8 | 30 | 20 | 50 | 32 | 28 | 42 | 78 |  | 
5 | 359 | 1.6 | 24800 | 226 | 35 |  |  |  | O=[P@@]1(c2ccccc2)O[C@H](COCc2ccccc2)[C@@H](OCc2ccccc2)[C@H](OCc2ccccc2)[C@H]1Cl | 7.7 | 1170 | 18 | 13 | 380 | 37 | 36 | 32 | 52 | Toxic | Toxic
6 | 286 | 0.52 | 28400 | 116 |  |  |  |  | O=[P@]1(c2ccccc2)C=C(OCc2ccccc2)[C@H](OCc2ccccc2)[C@@H](COCc2ccccc2)O1 | 4.4 | 37.5 |  |  |  |  |  |  |  |  | 
7 |  | 1.45 |  |  | 31 | Not Active | Not Active | Not Active | O=[P@@]1(c2ccccc2)O[C@H](COCc2ccccc2)[C@@H](OCc2ccccc2)[C@H](OCc2ccccc2)[C@H]1F | 1.7 | 12.1 | 22 | 16 | 40 | 33 | 28 | 34 | 66 |  | 
8 |  |  |  |  | 36 |  |  |  | O=[P@@]1(c2ccccc2)O[C@H](COCc2ccccc2)[C@@H](OCc2ccccc2)[C@H](OCc2ccccc2)[C@@H]1Cl |  |  | 49 | 19 | 34 | 35 | 28 | 23 | 41 |  | 
